Screening results: PubChem BioAssay, several laboratories
OX1R antag-1 = OX1R (HCRTR1) antagonists, primary screen, fluorescence, CHO/OX1R cells, Fluo-8 calcium, orexin A; Fluo-8 calcium fluorescence; 330,000 compounds, 0.43% hits; inhibition, % at 5 µM; AID 434989, 2010;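 active = inhibition above its plate's threshold, mean inhibition of all tested compounds on the plate plus 3 SD, cut at about 37% in these data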;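 also: 0% = orexin A challenge wells and 100% = SB-334867-A antagonist wells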
Target sequence (O43613 whole entry, looked up): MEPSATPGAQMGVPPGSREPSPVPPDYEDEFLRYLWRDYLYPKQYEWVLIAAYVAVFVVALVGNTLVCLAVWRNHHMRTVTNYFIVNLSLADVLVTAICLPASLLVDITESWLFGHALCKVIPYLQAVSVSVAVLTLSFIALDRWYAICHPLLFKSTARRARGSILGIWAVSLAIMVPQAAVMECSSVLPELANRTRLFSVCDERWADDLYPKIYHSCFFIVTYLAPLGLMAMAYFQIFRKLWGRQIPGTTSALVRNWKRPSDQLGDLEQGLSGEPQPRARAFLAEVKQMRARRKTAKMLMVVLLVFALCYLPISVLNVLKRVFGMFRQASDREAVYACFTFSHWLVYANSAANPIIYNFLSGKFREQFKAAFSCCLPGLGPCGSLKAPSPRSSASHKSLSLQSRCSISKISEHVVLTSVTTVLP
OX1R antag-2 = antagonists of human orexin 1 receptor (OX1R); inhibition, % at 6.6 µM; OX1R-expressing cells, FRET antagonist read-out; AID 485270, 2010; 330,000 compounds, 1.8% hits; Orexin/Hypocretin receptor type 1 (Homo sapiens), O43613; in the data active = inhibition mostly above about 38%, no sharp cut-off; inactive = mostly below about 40%;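 also: 0% = agonist challenge alone and 100% = reference antagonist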
GPR7 antag = GPR7 receptor antagonists, primary screen, cell-based, fluorescence, single concentration; Neuropeptides B/W receptor type 1 (Homo sapiens), P48145; GPR7-expressing cells, fluorescence antagonist assay; inhibition, % at 4.4 µM; 290,000 compounds, 1.1% hits; in the data active = inhibition above about 16%, passing the limit was not always enough;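 also: cells stimulated with the agonist NPW; 0% = agonist with vehicle and 100% = vehicle without agonist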
CHO parental Ca = ATP-evoked calcium signal inhibitors, parental CHO, primary screen, counter-screen for OX1R antagonist project, cell-based, fluorescence, Fluo-8 calcium dye; AID 463079, 2010; inhibition, % at 5.6 µM; parental CHO-K1, ATP-induced calcium, Fluo-8 fluorescence; 330,000 compounds, 0.63% hits;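 active = inhibition above that plate's mean sample inhibition plus 3 SD, cut at about 26% in these data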;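 also: 0% = ATP-challenged DMSO wells and 100% = DMSO wells without ATP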
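Measured by: calcium-sensitive Fluo-8 fluorescence / Test system: CHO parental line / Controls: ATP-challenged DMSO wells low, unchallenged DMSO wells high / Measure: % inhibition / Compound: single nominal dose of 5.6 µM per compound / Replicates: single well per compound, no replicates / Reagent: ATP as calcium-mobilizing challenge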
MPTP inh = mitochondrial permeability transition pore inhibitors, primary screen, biochemical, isolated mouse mitochondria, absorbance. Ca2+ swelling absorbance, 30 min. inhibition, % at 10 µM. 360,000 compounds, 1.4% hits;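 active = inhibition of 50% or more, scaled per plate between neutral and stimulator controls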;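 also: 0% = DMSO wells given calcium and 100% = 1 mM EGTA wells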
Rh123 counter = fluorescence retest of MPTP screen hits in isolated mitochondria, single concentration. 5,000 compounds, 78% hits. AID 624504, 2012. membrane potential, Rhodamine 123 fluorescence. shares compounds with MPTP inh. inhibition, % at 10 µM; in the data active = inhibition above about 22%;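 also: 0% = DMSO vehicle and 100% = positive control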
MPTP abs DR = mitochondrial permeability transition pore inhibitors, dose response, biochemical, absorbance, uHTS hits; IC50, µM; isolated mitochondria swelling; shares compounds with MPTP inh; 780 compounds, 58% hits; in the data active = IC50 below about 20 µM
MPTP cs DR = fluorescent counter-screen in isolated mitochondria, dose response, counter-screen for MPTP inhibitor project, biochemical, fluorescence, uHTS hits; IC50, µM; shares compounds with MPTP inh; 780 compounds, 49% hits; isolated mitochondria counterscreen, fluorescence read-out; in the data active = IC50 below about 80 µM
* hit, by the source's call; . = no result given. Sampled rows, rich in hits. Any-hit rate of the full collection: about 3.8%.

SMILES | OX1R antag-1 | OX1R antag-2 | GPR7 antag | CHO parental Ca | MPTP inh | Rh123 counter | others
O=C(Nc1ccc([N+](=O)[O-])cc1)Nc1ccc(N2CCOCC2)c2nonc12 | 5.2 | 5.6 | -5.7 | 4.8 | 95.8* | 58.5*
COC(=O)[C@@]12C[C@@H](CC(=O)NCC34CC5CC(CC(C5)C3)C4)C(=O)N(Cc3ccccc3)C1=CCC(C)(C)C2 | . | . | . | . | -0.1 | .
CN(C)S(=O)(=O)c1cccc(NC(=S)Nc2ccc(Cl)cc2Cl)c1 | 3.3 | 8.9 | -9.0 | 2.3 | 90.5* | 93.3*
COc1cccc(-c2nc(N)nc(SC)c2C#N)c1 | -12.2 | 41.8 | -7.8 | -9.5 | 0.7 | .
CCCCC1CCC(C(=O)Nc2ccc(N3CCOCC3)cc2N2CCOCC2)CC1 (configuration not stated) | -14.8 | -7.2 | . | -14.4 | 1.0 | .
O=C(NNC(=O)c1ccncc1)Nc1ccc(N=Nc2ccccc2)cc1 | . | . | . | . | 68.3* | 30.2*
O=C(COc1ccccc1)Nc1ccc(S(=O)(=O)N2CCCCCC2)cc1 | 0.9 | 3.6 | -1.2 | -11.2 | 3.5 | .
O=C(COc1ccc2c(-c3ccccc3)cc(=O)oc2c1)Nc1cccnc1 | 20.4 | 8.6 | -2.2 | 13.7 | 85.2* | 86.6*
CN(C)CCCNC(=S)NCC(c1ccc(Cl)cc1Cl)c1c[nH]c2ccccc12 (configuration not stated) | 39.1* | 1.6 | 75.3* | 43.2* | 76.8* | -22.9
O=C(Nc1ccccc1)Nc1cccc(Cl)c1Cl | -7.6 | 33.1 | 2.1 | -22.2 | 92.9* | 96.6*
CC(C)N(CCO)C(=O)CCc1nnc(Cc2cccc(C(F)(F)F)c2)o1 | -0.1 | 3.3 | 5.8 | -17.2 | 0.3 | .
CN1C(N)=NC(=O)/C1=C\c1ccc(Br)cc1 | -23.8 | 29.8 | -11.7 | -2.7 | 0.4 | .
Cc1cc(C)cc(NC(=O)N(CCC#N)Cc2cccs2)c1 | -5.8 | 29.7 | -10.3 | -8.6 | 1.6 | .
COC(=O)CCN1CCC2CC1c1cc(-c3cccc(C)c3)ccc12 (configuration not stated) | . | . | . | . | -2.0 | .
O=C(COc1ccc2ccc(=O)oc2c1)NCCN1CCOCC1 | . | . | . | . | -0.7 | .
COc1ccc(-c2nc(-c3ccc4c(c3)OCO4)[nH]c2-c2ccc(OC)cc2)cc1 | 3.3 | 5.2 | -7.3 | 6.2 | 69.4* | 69.2*
CCCc1c(NC(=O)Nc2ccc(F)cc2)cnn1-c1ccc(Cl)cc1 | -15.4 | 3.0 | -21.2 | 9.6 | 87.6* | 73.6*
COc1ccc(-c2nc3c(-c4ccc(F)cc4)cnn3cc2C)cc1F | -1.7 | 8.8 | -14.4 | -17.9 | -0.1 | .
CC(=O)Nc1ccc(S(=O)(=O)Oc2ccc(N3C(=O)C4CCCCC4C3=O)cc2)cc1 (configuration not stated) | 5.4 | 26.8 | 10.0 | 11.2 | 82.8* | 52.3*
CNC(=O)CCN(Cc1ccco1)S(=O)(=O)c1ccc(OC)c(OC)c1 | -20.7 | 5.3 | -5.6 | -12.7 | -0.6 | .
O=C1C2CC=CCC2C(=O)N1c1ccc(N2CCN(c3ccccn3)CC2)c([N+](=O)[O-])c1 (configuration not stated) | 26.6 | 41.5 | 1.5 | 45.6* | 55.3* | 45.1*
Cc1ccc(NC(=O)C(C)N=C2NS(=O)(=O)c3ccccc32)cc1F (configuration not stated) | -22.7 | 5.3 | -3.2 | 2.1 | 87.3* | 87.5*
c1ccc(CNc2nc(NCc3ccccc3)c3ccccc3n2)cc1 | 89.3* | 6.7 | 74.1* | 74.9* | 70.4* | 108.6*
COc1cccc(NC(=O)C2CCCN(S(C)(=O)=O)C2)c1 (configuration not stated) | -6.9 | 14.4 | 1.3 | -3.0 | -0.4 | .
Cc1c(CCOC(=O)c2ccc(Cl)cc2Cl)sc[n+]1CC(=O)c1ccc(Br)cc1 | 26.8 | 6.3 | . | 9.5 | -0.6 | .
O=C(NNc1cc(C(F)(F)F)nc2ccccc12)Nc1cccc(Cl)c1 | 2.7 | 19.4 | -12.5 | -9.1 | 67.2* | 70.4*
